Structures can show the parent of a compound that is named as a salt. The source made the active and inactive calls. The rule behind the calls is not given here.

Data set [1] is described as follows: Cytotoxicity against human HCT116 cells after 72 hrs by MTT assay. The format is functional, cell-based. To be noted: HCT-116, 72 h.
A further data set relates to K562. The data set is described as follows: Cytotoxicity against human K562 cells after 72 hrs by MTT assay. It is filed as functional, cell-based. The note with it: K562, 72 h.
The subject of a further data set is A549. The data set is described as follows: Cytotoxicity against human A549 cells after 72 hrs by MTT assay. To be noted: A549, 72 h. The format is functional, cell-based.
The nature of data set [2]: Cytotoxicity against human HO8910 cells after 72 hrs by MTT assay. It is filed as functional, cell-based. The note with it: HO-8910, 72 h.
Another data set concerns NCI-H1975. The data set is described as follows: Cytotoxicity against human NCI-H1975 cells after 72 hrs by MTT assay. The format is functional, cell-based. The note with it: NCI-H1975, 72 h.
Data set [3] in a line: Cytotoxicity against human HL60 cells after 72 hrs by MTT assay. It is filed as functional, cell-based. To be noted: HL-60, 72 h.
The nature of data set [4]: Chemical stability of the compound in deuterated DMSO by NMR spectroscopic analysis. It is filed as physicochemical.
A short description of data set [5]: Cytotoxicity against human MGC803 cells after 72 hrs by MTT assay. The format is functional, cell-based. To be noted: MGC-803, 72 h.
Data set [6] has as its target T1, DNA topoisomerase 1 (Homo sapiens) (UniProt P11387).
T1 sequence (whole entry): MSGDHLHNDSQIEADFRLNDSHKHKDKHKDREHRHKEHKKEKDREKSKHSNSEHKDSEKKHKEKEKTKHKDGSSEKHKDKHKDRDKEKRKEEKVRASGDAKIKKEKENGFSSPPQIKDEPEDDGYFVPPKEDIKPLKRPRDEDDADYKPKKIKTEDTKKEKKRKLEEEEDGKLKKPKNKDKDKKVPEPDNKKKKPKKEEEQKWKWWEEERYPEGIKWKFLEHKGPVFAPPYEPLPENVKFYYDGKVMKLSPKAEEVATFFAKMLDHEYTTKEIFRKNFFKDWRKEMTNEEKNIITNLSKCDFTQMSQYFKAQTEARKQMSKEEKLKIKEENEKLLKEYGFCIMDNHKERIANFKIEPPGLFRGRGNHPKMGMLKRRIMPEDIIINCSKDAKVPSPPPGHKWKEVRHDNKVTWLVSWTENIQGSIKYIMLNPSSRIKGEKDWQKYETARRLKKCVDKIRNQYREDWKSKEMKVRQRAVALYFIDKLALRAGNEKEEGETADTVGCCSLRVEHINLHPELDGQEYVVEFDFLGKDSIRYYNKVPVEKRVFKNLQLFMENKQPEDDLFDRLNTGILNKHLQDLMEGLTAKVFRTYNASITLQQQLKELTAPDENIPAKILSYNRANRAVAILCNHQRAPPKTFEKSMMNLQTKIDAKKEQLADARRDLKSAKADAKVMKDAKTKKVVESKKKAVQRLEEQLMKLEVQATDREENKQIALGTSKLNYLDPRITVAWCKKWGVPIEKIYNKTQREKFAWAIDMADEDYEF
Description: Inhibition of topoisomerase 1 (unknown origin) assessed as decrease in PBR322 DNA relaxation at 5 to 40 uM after 30 mins by ethidium bromide staining-based agarose gel electrophoresis. The method in brief:
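Supercoiled pBR322 plasmid DNA served as substrate. Samples were resolved on 1% agarose gels and stained with ethidium bromide. Supercoiled and relaxed DNA bands were marked on the gel.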

In the case of `COC(=O)[C@@]12Oc3ccc(-c4ccc(O)c5c4O[C@](C(=O)OC)([C@@H]4OC(=O)C[C@@H]4C)CC5=O)c(O)c3C(=O)C1=C(O)C[C@H](C)[C@H]2O`, the IC50 in [1] is above 50 µM; with K562, 18.2 µM; in the data set on A549 it was above 50 µM; in data set [2], above 50 µM; in the data set with NCI-H1975 it was 25.6 µM; in data set [3], 7.8 µM. The Stability entry in data set [4] is “Unstable”.

`COc1cccc2c1C(=O)c1c(O)c3c(c(O)c1C2=O)C[C@@](O)(C(=O)CO)C[C@@H]3O[C@H]1C[C@H](N)[C@H](O)[C@H](C)O1` [DOXORUBICIN HYDROCHLORIDE]: the IC50 in [5] was 0.2 µM; in [1], 0.2 µM; in the data set with NCI-H1975, 0.8 µM.

For the molecule `COC(=O)C[C@H](C)[C@@H](O)[C@]1(C(=O)OC)CC(=O)c2c(ccc(-c3ccc4c(c3O)C(=O)C3=C(O)C[C@H](C)[C@@H](O)[C@]3(C(=O)OC)O4)c2O)O1`, the IC50 in [1] was determined as 0.7 µM; in the data set on K562 it was 6.7 µM; in the data set on A549 it was 10.6 µM; in data set [2], 20.8 µM; in data set [3], 2.7 µM. In addition, the Stability result in [4] is “Unstable”.

As to `COC(=O)[C@@]12Oc3ccc(-c4ccc5c(c4O)C(=O)C[C@@](C(=O)OC)([C@@H]4OC(=O)C[C@@H]4C)O5)c(O)c3C(=O)C1=C(O)C[C@H](C)[C@H]2O`, the IC50 was 9.8 µM in data set [5]; 6.1 µM in [1]; 9.1 µM with K562; 12.7 µM in the data set on A549; 13.9 µM in data set [2]; above 50 µM with NCI-H1975. Inhibition in data set [3] was half-maximal at 3.1 µM (IC50). Further, in [4], the Stability entry was “Unstable”.

Turning to `COC(=O)C[C@H](C)[C@@H](O)[C@]1(C(=O)OC)CC(=O)c2c(ccc(-c3ccc(O)c4c3O[C@]3(C(=O)OC)C(=C(O)C[C@H](C)[C@H]3O)C4=O)c2O)O1`, the IC50 in data set [5] is 2.2 µM; with K562, 11.1 µM; in data set [2], 2 µM; with NCI-H1975, 2.7 µM; in [3], 1.6 µM. Moreover, in data set [4], the Stability entry was “Unstable”. Moreover, the inhibition entry in data set [6] is “Active”.

Regarding `COC(=O)[C@@]12Oc3c(-c4ccc5c(c4O)C(=O)C[C@@](C(=O)OC)([C@@H]4OC(=O)C[C@@H]4C)O5)ccc(O)c3C(=O)C1=C(O)C[C@H](C)[C@H]2O`, the IC50 was above 50 µM in data set [5]; 7.1 µM with K562; above 50 µM in the data set on A549; 10.1 µM in data set [2]; 11.2 µM in the data set with NCI-H1975; 2.6 µM in data set [3]. The Stability entry in data set [4] was “Unstable”.

Turning to `COC(=O)[C@@]12Oc3ccc(-c4ccc5c(c4O)C(=O)C4=C(O)C[C@H](C)[C@@H](O)[C@]4(C(=O)OC)O5)c(O)c3C(=O)C1=C(O)C[C@H](C)[C@H]2O`, the IC50 in data set [5] turned out to be 1.5 µM; in data set [1], 0.9 µM; in the data set on K562 it was 2 µM; in the data set on A549, 2.1 µM; in data set [2], 1.5 µM; in [3] it was 1 µM.

As to `COC(=O)[C@@]12Oc3c(-c4ccc(O)c5c4O[C@](C(=O)OC)([C@@H]4OC(=O)C[C@@H]4C)CC5=O)ccc(O)c3C(=O)C1=C(O)C[C@H](C)[C@H]2O`, the IC50 in data set [5] is 21.6 µM; with A549 it was above 50 µM; in [2] it was above 50 µM; with NCI-H1975 it was above 50 µM; in data set [3], 9.9 µM. Further, in data set [4], the Stability result was “Unstable”.

These data come from ChEMBL document CHEMBL3739368, “Versixanthones A-F, Cytotoxic Xanthone-Chromanone Dimers from the Marine-Derived Fungus Aspergillus versicolor HDN1009” (J Nat Prod, 2015).
